Assay results reported in ChEMBL document CHEMBL4393678, “Novel Tetrahydroquinazolinamines as Selective Histamine 3 Receptor Antagonists for the Treatment of Obesity” (J Med Chem, 2019).
The source made the active and inactive calls. No cut-off for these calls is given here.

Assays:
[1] = target: T1, Muscarinic acetylcholine receptor M5 (Homo sapiens) (UniProt P08912); assay: Antagonist activity at M5R (unknown origin) expressed in HEK293 cells harboring luc2P/NFAT-RE plasmid at 10 uM after 6 to 8 hrs by luciferase reporter gene assay; assay type: cell-based
T1 sequence (whole entry): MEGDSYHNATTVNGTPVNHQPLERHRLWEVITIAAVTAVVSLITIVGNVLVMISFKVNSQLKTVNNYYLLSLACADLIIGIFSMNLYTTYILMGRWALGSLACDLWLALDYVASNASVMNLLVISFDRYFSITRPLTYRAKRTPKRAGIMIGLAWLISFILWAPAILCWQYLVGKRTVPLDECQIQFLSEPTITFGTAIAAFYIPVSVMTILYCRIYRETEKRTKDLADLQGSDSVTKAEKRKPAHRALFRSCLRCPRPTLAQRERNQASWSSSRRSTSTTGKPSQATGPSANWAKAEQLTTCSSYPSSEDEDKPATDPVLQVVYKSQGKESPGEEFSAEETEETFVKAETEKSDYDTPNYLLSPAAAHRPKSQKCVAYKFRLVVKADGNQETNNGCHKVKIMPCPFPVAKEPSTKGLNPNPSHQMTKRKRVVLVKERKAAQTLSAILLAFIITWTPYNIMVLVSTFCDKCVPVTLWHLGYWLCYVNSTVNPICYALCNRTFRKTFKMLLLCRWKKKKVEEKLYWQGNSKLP
In short: (§1)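 NFAT-RE luciferase assay in HEK293T cells transiently co-transfected with luc2P/NFAT-RE plasmid and receptor plasmid. Cells plated in DMEM and incubated overnight at 37 °C, 5% CO₂. Compounds and reference ligands applied for 6-8 h. Luciferase read after adding Bright-Glo substrate (1 mg/ml final).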

[2] = AUClast in C57BL/6J mouse brain at 20 mg/kg, po by LC-MS/MS analysis; assay type: ADME, organism-based; design: dose 20 mg/kg, route oral, time 0 - last
In short: (§2)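 Male C57BL/6J mice, 6-8 weeks, 20 ± 5 g, fasted overnight (12-16 h), n = 5 per time point. Single 20 mg/kg oral dose given by feeding needle as a 2.5 mg/mL suspension in 1% w/v gum acacia and water. Serum and brain (homogenized 1:6 w/v in PBS) sampled up to 24 h. Liquid-liquid extraction, then LC-MS/MS in positive MRM mode with phenacetin as internal standard. Linear range 0.25-200 ng/mL. Non-compartmental and compartmental analysis.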

[3] = target: T2, Muscarinic acetylcholine receptor M1 (Homo sapiens) (UniProt P11229); assay: Antagonist activity at M1R (unknown origin) expressed in HEK293 cells harboring luc2P/NFAT-RE plasmid at 10 uM after 6 to 8 hrs by luciferase reporter gene assay; assay type: cell-based; in short: as §1
T2 sequence (whole entry): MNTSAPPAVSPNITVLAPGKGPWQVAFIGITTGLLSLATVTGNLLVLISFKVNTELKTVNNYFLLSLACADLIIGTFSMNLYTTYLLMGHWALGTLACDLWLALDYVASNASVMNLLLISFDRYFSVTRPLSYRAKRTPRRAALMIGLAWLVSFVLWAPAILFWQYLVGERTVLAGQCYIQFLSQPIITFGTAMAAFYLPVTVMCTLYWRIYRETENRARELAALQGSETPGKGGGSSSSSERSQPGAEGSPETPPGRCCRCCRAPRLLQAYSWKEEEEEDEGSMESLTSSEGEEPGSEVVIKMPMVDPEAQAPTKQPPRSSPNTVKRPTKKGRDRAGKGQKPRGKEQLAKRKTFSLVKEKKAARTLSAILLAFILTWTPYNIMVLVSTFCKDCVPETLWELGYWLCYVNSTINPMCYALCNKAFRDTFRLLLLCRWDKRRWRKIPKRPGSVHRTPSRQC

[4] = target: T3, G-protein coupled bile acid receptor 1 (Homo sapiens) (UniProt Q8TDU6); assay: Agonist activity at Gs-coupled GPBAR1 (unknown origin) expressed in HEK293T cells assessed as inhibition of forskolin-stimulated cAMP accumulation preincubated for 10 to 15 followed by forskolin-stimulation by Glo-sensor assay; assay type: functional, cell-based
T3 sequence (whole entry): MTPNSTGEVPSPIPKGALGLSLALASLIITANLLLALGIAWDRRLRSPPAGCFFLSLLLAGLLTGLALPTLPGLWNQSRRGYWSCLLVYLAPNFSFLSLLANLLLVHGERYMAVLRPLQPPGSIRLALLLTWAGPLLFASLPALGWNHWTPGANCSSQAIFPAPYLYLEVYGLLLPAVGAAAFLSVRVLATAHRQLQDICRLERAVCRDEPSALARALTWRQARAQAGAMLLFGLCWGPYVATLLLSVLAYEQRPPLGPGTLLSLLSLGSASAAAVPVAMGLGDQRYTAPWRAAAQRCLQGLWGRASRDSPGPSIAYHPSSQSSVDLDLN

[5] = target: D(1A) dopamine receptor (Homo sapiens) (UniProt P21728); assay: Antagonist activity at Gs-coupled D1 receptor (unknown origin) expressed in HEK293T cells assessed as reduction in histamine-induced inhibition of forskolin-stimulated cAMP accumulation preincubated for 10 to 15 followed by histamine addition for 10 mins and subsequent forskolin-stimulation by Glo-sensor assay; assay type: functional, cell-based
[6] = target: Free fatty acid receptor 1 (Homo sapiens) (UniProt O14842); assay: Antagonist activity at GPR40 (unknown origin) expressed in HEK293 cells harboring luc2P/NFAT-RE plasmid at 10 uM after 6 to 8 hrs by luciferase reporter gene assay; assay type: cell-based; in short: as §1
[7] = Ratio of AUClast in C57BL/6J mouse brain to AUClast in C57BL/6J mouse serum; assay type: ADME
In short: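 Male C57BL/6J mice (6–8 weeks) were fasted 12–16 h, then given a single oral dose of 20 mg/kg as a 2.5 mg/mL suspension in 1% gum acacia/water (n=5 per time point). Serum and brain (homogenised 1:6 in PBS) were sampled up to 24 h. Parent and demethylated metabolite were measured by LC-MS/MS (range 0.25–200 ng/mL). AUC ran to the last observation.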

[8] = tested on: Mus musculus; assay: Anti-obesity activity in 16 hrs fasted db/db-induced obese C57BL/6J mouse model assessed as change in blood LDL level at 20 mg/kg, po measured after 6 weeks; assay type: functional, organism-based
[9] = AUClast in C57BL/6J mouse serum assessed as 4-(2-Amino-8-methyl-5,6,7,8-tetrahydroquinazolin-4-yl)phenol level at 20 mg/kg, po by LC-MS/MS analysis; assay type: ADME, organism-based; design: dose 20 mg/kg, time 0 - last, route oral; details: in vivo; in short: as §2
[10] = tested on: Mus musculus; assay: Anti-obesity activity in 16 hrs fasted db/db-induced obese C57BL/6J mouse model assessed as reduction in fasting blood glucose level at 20 mg/kg, po measured after 4 weeks; assay type: functional, organism-based
[11] = tested on: Mus musculus; assay: Anorexic effect in 12 hrs fasted db/db-induced obese C57BL/6J mouse model assessed as reduction in cumulative food intake at 10 mg/kg, po pretreated for 30 mins followed by food addition measured after 4 hrs; assay type: functional, organism-based
In short: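 Mice starved 12 h (8:00 am to 8:00 pm) with water available, then housed singly. Compound given orally in 5% gum acacia in normal saline; vehicle group received the same. Cumulative food intake measured over 4 h of the night phase (9:00 pm to 1:00 am), starting 30 min after dosing. Antagonism arms: imitet 5 mg/kg i.p. 30 min before compound, or α-methyl-DL-histidine 20 mg/kg i.p. 2 h before.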

[12] = tested on: Mus musculus; assay: Anti-obesity activity in high fat diet-induced obese C57BL/6J mouse model assessed as reduction in body fat mass at 20 mg/kg, po measured after 6 weeks relative to control by NMR-based magnetic resonance imaging analysis; assay type: functional; design: scale not given: the % may be the effect or the level left

D(1A) dopamine receptor (Homo sapiens), sequence (P21728 whole entry): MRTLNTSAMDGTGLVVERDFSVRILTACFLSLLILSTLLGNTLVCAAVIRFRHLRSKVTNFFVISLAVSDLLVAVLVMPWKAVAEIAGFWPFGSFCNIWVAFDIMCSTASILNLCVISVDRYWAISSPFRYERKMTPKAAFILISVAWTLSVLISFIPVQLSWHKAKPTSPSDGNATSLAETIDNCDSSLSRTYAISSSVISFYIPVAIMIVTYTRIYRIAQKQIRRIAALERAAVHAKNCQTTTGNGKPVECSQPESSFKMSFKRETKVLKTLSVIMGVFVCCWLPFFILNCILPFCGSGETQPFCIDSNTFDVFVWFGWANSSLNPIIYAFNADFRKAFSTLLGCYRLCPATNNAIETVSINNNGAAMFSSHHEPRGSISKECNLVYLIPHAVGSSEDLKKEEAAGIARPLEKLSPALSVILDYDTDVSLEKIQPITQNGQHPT
Free fatty acid receptor 1 (Homo sapiens), sequence (O14842 whole entry): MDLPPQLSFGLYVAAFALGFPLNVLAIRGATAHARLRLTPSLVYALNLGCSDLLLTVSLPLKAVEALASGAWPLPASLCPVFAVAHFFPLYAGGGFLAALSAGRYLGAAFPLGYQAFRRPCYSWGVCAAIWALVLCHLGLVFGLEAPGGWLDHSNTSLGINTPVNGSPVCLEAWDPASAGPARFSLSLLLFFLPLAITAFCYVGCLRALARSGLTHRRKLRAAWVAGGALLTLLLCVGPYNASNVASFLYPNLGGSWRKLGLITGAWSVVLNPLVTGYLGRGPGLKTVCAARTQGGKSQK

COc1ccc(-c2nc(N)nc3c2CCCC3C)cc1 (racemic)
inhibition [1]: inactive | AUC(0-t) [2]: 310 ng·h/mL | inhibition [3]: inactive | Activity [4]: inactive | inhibition [5]: inactive | inhibition [6]: inactive | Ratio AUC [7]: 16.2% | Activity [8]: inactive | AUClast [9]: 1646.9 ng·h/mL | Activity [10]: Active | Activity [11]: inactive | Activity [12]: 27.1%
